Most compounds without a hit are left out; they make up all but 4.1% or so of the library.
RGS4 block: human RGS4 inhibition. B-score at 10 µM. HEK293 M3R/RGS4 inducible, Fluo-4 calcium flux; stronger effect = higher value; triggered by carbachol at its EC20. AID 463165. actives 0.45% (n = 310,000);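 active means B-score, a plate-corrected calcium signal, over three deviations above library mean, with baseline fluorescence within five deviations of library mean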;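 further: RGS4 expression induced by doxycycline in cells with stable M3 receptor; B-score is computed from the integrated fluorescence ratio over baseline after carbachol; higher B-score means a larger calcium signal and so more RGS4 inhibition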
Target sequence (P49798 whole entry, looked up): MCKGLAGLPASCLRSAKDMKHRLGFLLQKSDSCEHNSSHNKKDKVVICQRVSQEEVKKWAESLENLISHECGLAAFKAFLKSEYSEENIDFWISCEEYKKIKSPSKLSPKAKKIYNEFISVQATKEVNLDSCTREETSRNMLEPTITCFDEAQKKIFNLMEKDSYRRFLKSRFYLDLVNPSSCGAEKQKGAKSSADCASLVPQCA
MrgX1 ag: human MrgX1 receptor agonism, primary screen; Q96LB2; MrgX1-HEK293 cells, Fluo-4 calcium fluorescence, agonist mode; stronger effect = higher value; B-score at 10 µM; actives 0.44% (n = 310,000);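 active means calcium response B-score plate-corrected fluorescence ratio at least 3 library SD, with starting fluorescence B-score inside 5 SD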
Target sequence (Q96LB2 whole entry, looked up): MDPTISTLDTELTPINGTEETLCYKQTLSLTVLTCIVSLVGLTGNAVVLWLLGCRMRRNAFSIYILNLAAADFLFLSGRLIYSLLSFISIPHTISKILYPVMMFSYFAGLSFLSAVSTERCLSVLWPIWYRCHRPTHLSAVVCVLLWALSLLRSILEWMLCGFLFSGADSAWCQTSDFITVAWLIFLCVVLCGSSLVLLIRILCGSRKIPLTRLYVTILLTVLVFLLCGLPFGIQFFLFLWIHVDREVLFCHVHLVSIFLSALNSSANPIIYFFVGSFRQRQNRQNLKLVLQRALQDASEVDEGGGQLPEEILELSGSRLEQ
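Test system: Stable human MrgX1 HEK293 cell line | Schedule: Overnight plating before 1 h dye loading | Read-out basis: Baseline-normalised fluorescence change ratio, B-scored | Detection: Kinetic calcium dye fluorescence, Fluo-4 NW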
MrgX1 allo act: human MrgX1 positive allosteric modulation, primary screen | Q96LB2 | MrgX1-HEK293, Fluo-4 calcium flux, FDSS; stronger effect = higher value | B-score at 10 µM | actives 0.63% (n = 310,000) | AID 588675;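 active means plate-corrected calcium response at least 3 library SD above typical, normal starting fluorescence, not activating the receptor alone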;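 further: compound read alongside a low EC10 to EC30 dose of BAM8-22 agonist; peak minus trough fluorescence over baseline measured at the second addition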
RGS4 pot: RGS4 potentiation or activation; AID 463111; actives 0.92% (n = 310,000); B-score at 10 µM; HEK293 M3R/inducible RGS4, carbachol calcium flux Fluo4; stronger effect = lower value;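 active means B-score of the integrated calcium signal more than 4 SD below the library mean, with starting fluorescence not abnormally high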;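 further: negative B-score means reduced calcium response which marks RGS4 activation or potentiation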
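Test system: HEK293 cells with stable M3R and inducible RGS4; also added: carbachol at ECmax as muscarinic agonist stimulus; schedule: dye loading 30 min 37 °C, buffer rest 30 min RT; technique: kinetic calcium fluorescence imaging with Fluo4-AM dye, 2 µM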
MrgX1 antag: human MrgX1 receptor antagonism, primary screen; MRGX1-HEK293 calcium flux, Fluo-4, BAM8-22 antagonism; stronger effect = lower value; B-score at 10 µM; actives 1.3% (n = 310,000); AID 588676;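 active means calcium-response B-score plate-corrected more than 3 library SD below zero, starting fluorescence within 5 deviations, no agonist response on first addition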;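 further: peak minus trough fluorescence over baseline after final BAM8-22 challenge near maximal dose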
Kir21 inh: blocks the mouse Kir2.1 inward-rectifier potassium channel. P35561. HEK293-Kir2.1, FluxOR thallium flux fluorescence; stronger effect = lower value. B-score at 10 µM. actives 0.85% (n = 310,000);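 active means fluorescence ratio B-score at or below minus 3 SD of library scores, with starting-brightness B-score within 2 SD, cut at about -4.2 in these data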;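 further: channel flux triggered by added potassium and thallium sulfate stimulus; B-score of peak minus minimum fluorescence over baseline after thallium stimulus; more negative B-score means stronger Kir2.1 block with less thallium influx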
RGS4 inh valid: validation of RGS4 inhibitors; shares compounds with RGS4 block; HEK293 M3R/RGS4, carbachol calcium Fluo-4 fluorescence; carbachol added at its EC20; 0 = buffer wells, 100 = carbachol control; calcium response, % at 10 µM; actives 65% (n = 1,700); AID 492999;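 active means duplicate-averaged calcium response above the buffer-only control mean plus 5 SD of those controls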;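 further: integrated fluorescence ratio F max minus min over baseline F0; higher response in RGS4-induced cells means RGS4 inhibition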
RGS4 uninduced: checks RGS4 inhibitor effects in non-induced HEK293 M3R cells; shares compounds with RGS4 block; AID 493000; actives 20% (n = 1,900); carbachol calcium Fluo-4; submaximal (EC20) carbachol stimulus; buffer wells 0%, carbachol control wells 100%; activity (percent), % at 10 µM; call rule not given here;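 further: RGS4 induction absent so cells express M3R without RGS4; higher means more calcium signal and flags a non-specific hit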
M3R basal Ca ctr: second counter-screen for RGS4 inhibitors: non-induced cells without carbachol. shares compounds with RGS4 block. HEK293 M3R/RGS4 non-induced, Fluo-4 calcium, no carbachol; normalised: buffer wells 0%, carbachol wells 100%. calcium response (agonist-mode artifact), % at 10 µM. actives 22% (n = 1,900). AID 493001;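 active means duplicate-averaged calcium rise in uninduced cells above buffer wells' mean plus 5 SD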
Starred values were filed as active, the others as inactive.

What do the screens show for `CCCOc1ccc(C(=O)CCNC(Cc2c[nH]c3ccccc23)C(=O)O)cc1` (stereo unspecified)?
RGS4 block: 6.71*; MrgX1 ag: inactive; MrgX1 allo act: inactive; RGS4 pot: inactive; MrgX1 antag: inactive; Kir21 inh: -0.36; RGS4 inh valid: 10.0%*; RGS4 uninduced: 46.0%*; M3R basal Ca ctr: 27.0%*

Results for CC(C)(C)c1cc(N2CCOCC2)n2ncc(-c3ccc(Cl)cc3)c2n1 ?
RGS4 block: 11.5*; MrgX1 ag: inactive; MrgX1 allo act: inactive; RGS4 pot: inactive; MrgX1 antag: inactive; Kir21 inh: -0.34; RGS4 inh valid: 27.0%*; RGS4 uninduced: 47.0%*; M3R basal Ca ctr: inactive

How did COc1ccc(/C=N/Nc2nc(N3CCCC3)nc(N3CCCC3)n2)cc1 do in these assays?
RGS4 block: inactive; MrgX1 ag: inactive; MrgX1 allo act: inactive; RGS4 pot: inactive; MrgX1 antag: inactive; Kir21 inh: -0.64

Results for O=C(CSC1=NCCN1)Nc1cccc(C(F)(F)F)c1 ?
RGS4 block: inactive; MrgX1 ag: inactive; MrgX1 allo act: inactive; RGS4 pot: inactive; MrgX1 antag: inactive; Kir21 inh: -0.41

What do the screens show for `CC(C)(C)c1ccc(Cn2nnc3c(=O)[nH]c(C4CCN(C(=O)Cc5cccs5)CC4)nc32)cc1`?
RGS4 block: 5.38*; MrgX1 ag: inactive; MrgX1 allo act: inactive; RGS4 pot: inactive; MrgX1 antag: inactive; Kir21 inh: 1.5; RGS4 inh valid: 27.0%*; RGS4 uninduced: inactive; M3R basal Ca ctr: inactive

How did O=C(/C=C/c1ccccc1)Nc1cccnc1 do in these assays?
RGS4 block: inactive; MrgX1 ag: inactive; MrgX1 allo act: inactive; RGS4 pot: inactive; MrgX1 antag: inactive; Kir21 inh: 2.53

What do the screens show for `Nc1ncnc2c1ncn2C1OC(CO)C(O)C1N` (stereo unspecified)?
RGS4 block: inactive; MrgX1 ag: inactive; MrgX1 allo act: inactive; RGS4 pot: inactive; MrgX1 antag: inactive; Kir21 inh: 0.38; RGS4 uninduced: inactive; M3R basal Ca ctr: inactive

What do the screens show for `CCCCNC(=S)N1CCN(c2ccccc2Cl)CC1`?
RGS4 block: inactive; MrgX1 ag: inactive; MrgX1 allo act: inactive; RGS4 pot: inactive; MrgX1 antag: inactive; Kir21 inh: -0.73

How did O=C(NC1CCCCC1)c1cc(-n2cnnc2)ccc1Cl do in these assays?
RGS4 block: inactive; MrgX1 ag: inactive; MrgX1 allo act: inactive; RGS4 pot: inactive; MrgX1 antag: inactive; Kir21 inh: -1.56

What do the screens show for `COC(=O)c1cc(=O)n(Cc2ccco2)c(=Nc2ccc(F)cc2)s1`?
RGS4 block: 6.07*; MrgX1 ag: inactive; MrgX1 allo act: inactive; RGS4 pot: inactive; MrgX1 antag: inactive; Kir21 inh: -0.81; RGS4 inh valid: 15.0%*; RGS4 uninduced: 44.5%*; M3R basal Ca ctr: inactive

What do the screens show for `CCCCC1=CC2=C(c3ccco3)C(=O)C(C)(OC(=O)c3ccc(OC)cc3)C(=O)C2=CN1CCCOC(C)C` (stereo unspecified)?
RGS4 block: inactive; MrgX1 ag: inactive; MrgX1 allo act: inactive; RGS4 pot: inactive; MrgX1 antag: inactive; Kir21 inh: 1.58; RGS4 inh valid: inactive; RGS4 uninduced: inactive; M3R basal Ca ctr: inactive

What do the screens show for `COc1ccc(C)cc1NC(=O)c1ccc(CN2CCN(c3ccccc3)CC2)cc1`?
RGS4 block: inactive; MrgX1 ag: inactive; MrgX1 allo act: inactive; RGS4 pot: inactive; MrgX1 antag: inactive; Kir21 inh: 0.95
